Laboratory results from ChEMBL document CHEMBL4616704, “Discovery of an Atropisomeric PI3Kβ Selective Inhibitor through Optimization of the Hinge Binding Motif” (ACS Med Chem Lett, 2020).

Legend:
[1] = Protein binding in rhesus monkey plasma at 1 mg/kg administered as iv infusion for 30 mins and measured after 24 hrs by ESI-LC/MS/MS analysis; format: ADME, organism-based, Macaca mulatta; conditions: read-out: PPB (converted)
[2] = target: T1, Phosphatidylinositol 4,5-bisphosphate 3-kinase catalytic subunit beta isoform (Homo sapiens, UniProt P42338); assay: Inhibition of PI3Kbeta in PTEN-deficient human LNCAP cells assessed as reduction in AKT phosphorylation at Ser473 residue after 2 hrs by mesoscale assay; format: cell-based
Outline: (§1)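 Cellular readout: pAKT1 Ser473 normalized to total AKT1, expressed as units pAKT1 Ser473 per nanogram total AKT1; cells treated under serum-free conditions.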

[3] = Ocular toxicity in Beagle dog assessed as irreversible damage by measuring retinal degeneration at 10 to 100 mg/kg/day administered for 7 days by microscopic analysis; format: organism-based, Canis lupus familiaris; conditions: in vivo, 168 h
[4] = Oral bioavailability in Beagle dog at 5 mg/kg dosed via gavage after 24 hrs by ESI-LC/MS/MS analysis; format: ADME, organism-based, Canis lupus familiaris; conditions: in vivo
[5] = Ocular toxicity in Beagle dog assessed as irreversible damage by measuring decrease response in visual stimuli at 10 to 40 mg/kg/day administered for 7 days and measured from day 4 to day 7; format: organism-based, Canis lupus familiaris; conditions: in vivo, 168 h
[6] = Clearance in rhesus monkey at 1 mg/kg administered as iv infusion for 30 mins and measured after 24 hrs by ESI-LC/MS/MS analysis; format: ADME, organism-based, Macaca mulatta; conditions: in vivo
[7] = Terminal half life in cynomolgus monkey at 1 mg/kg administered as iv infusion for 30 mins and measured after 24 hrs by ESI-LC/MS/MS analysis; format: ADME, organism-based, Macaca fascicularis; conditions: in vivo, read-out: beta t1/2 (converted)
[8] = MRT in rhesus monkey at 1 mg/kg administered as iv infusion for 30 mins and measured after 24 hrs by ESI-LC/MS/MS analysis; format: ADME, organism-based, Macaca mulatta; conditions: in vivo
[9] = Ocular toxicity in Beagle dog assessed as irreversible damage by measuring ocular discharge at 10 to 40 mg/kg/day administered for 7 days and measured from day 4 to day 7; format: organism-based, Canis lupus familiaris; conditions: in vivo, 168 h
[10] = target: T1, Phosphatidylinositol 4,5-bisphosphate 3-kinase catalytic subunit beta isoform; assay: Inhibition of PI3Kbeta in PTEN-deficient human MDA-MB-415 cells assessed as reduction in AKT phosphorylation at Ser473 residue after 2 hrs by mesoscale assay; format: cell-based; outline: as §1
[11] = Dissociation constant, acidic pKa of compound; format: physicochemical

T1 sequence (P42338 whole entry, canonical isoform): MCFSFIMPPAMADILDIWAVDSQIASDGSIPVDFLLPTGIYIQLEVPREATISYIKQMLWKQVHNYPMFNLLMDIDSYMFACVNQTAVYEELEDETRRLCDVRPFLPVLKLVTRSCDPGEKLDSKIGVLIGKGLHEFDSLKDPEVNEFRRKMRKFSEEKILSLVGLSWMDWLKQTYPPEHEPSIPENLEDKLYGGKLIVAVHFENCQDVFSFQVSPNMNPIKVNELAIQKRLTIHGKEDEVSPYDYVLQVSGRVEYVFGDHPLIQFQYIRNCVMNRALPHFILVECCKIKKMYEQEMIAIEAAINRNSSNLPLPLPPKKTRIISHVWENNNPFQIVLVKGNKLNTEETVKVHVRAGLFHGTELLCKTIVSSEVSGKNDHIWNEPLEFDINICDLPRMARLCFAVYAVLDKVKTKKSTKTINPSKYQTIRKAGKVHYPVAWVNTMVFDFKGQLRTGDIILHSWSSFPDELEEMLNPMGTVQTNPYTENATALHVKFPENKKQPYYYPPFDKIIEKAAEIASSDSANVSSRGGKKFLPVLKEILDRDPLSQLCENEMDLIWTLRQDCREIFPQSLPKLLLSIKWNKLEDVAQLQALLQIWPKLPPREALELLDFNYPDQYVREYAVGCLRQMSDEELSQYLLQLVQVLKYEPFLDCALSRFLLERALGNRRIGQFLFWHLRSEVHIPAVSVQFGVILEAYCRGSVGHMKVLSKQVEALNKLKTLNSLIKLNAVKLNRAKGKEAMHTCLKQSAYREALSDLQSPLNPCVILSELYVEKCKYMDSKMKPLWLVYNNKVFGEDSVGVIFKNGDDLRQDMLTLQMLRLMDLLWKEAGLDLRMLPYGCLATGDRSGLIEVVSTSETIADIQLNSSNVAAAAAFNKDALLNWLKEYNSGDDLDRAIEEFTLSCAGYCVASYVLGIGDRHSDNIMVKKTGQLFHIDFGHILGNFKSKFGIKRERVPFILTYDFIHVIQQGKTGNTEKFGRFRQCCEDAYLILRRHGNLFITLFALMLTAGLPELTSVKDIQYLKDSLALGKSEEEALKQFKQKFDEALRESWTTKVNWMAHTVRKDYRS

- fraction unbound at 24 h [1]: 0.19
- EC50 [2]: 31 nM
- bioavailability [4]: 76%
- clearance [6]: 7.83 mL/min/kg
- half-life [7]: 4.1 h
- MRT [8]: 5.5 h
- EC50 [10]: 15 nM
- pKa [11]: < 1
Compound: Cc1nc2c(-c3nnc[nH]3)cc(-c3ccnc(C#N)c3)cc2n1-c1ccnc2c(F)ccc(F)c12
- Activity [3]: Toxic
- Activity [5]: Toxic
- Activity [9]: Toxic
